{"data": "Measurements of several laboratories", "observed": "cell growth or viability", "note": "Each line is one published result; the experiments were not run side by side."}
{"SMILES": "CC(C)c1cc(C(=O)N2Cc3ccccc3C2)c(O)c2c1CCCC2=O", "cell line": "UMUC3", "method": "ATP luminescence", "time": "72 h", "IC50": "> 100 µM"}
{"SMILES": "CC(C)C[C@H](NC(=O)[C@H](Cc1ccccc1)NC(=O)c1cnccn1)B(O)O", "cell line": "NCI-H1581", "method": "ATP luminescence", "IC50": "0.016 µM"}
{"SMILES": "Cc1cccc(-n2ncc(Br)c(Br)c2=O)c1", "cell line": "NCI-H1650", "method": "resazurin", "time": "96 h", "IC50": "0.74 µM"}
{"SMILES": "CN1/C(=N/c2ccc(Cl)cc2)c2cc(C(N)=O)nc3c(N)c(Cl)c(N)c1c23", "cell line": "HCC44", "IC50": "23.2 µM"}
{"SMILES": "C[C@]12CC[C@H](O)CC1=CC[C@@H]1[C@@H]2CC[C@]2(C)C(n3cnc4ccccc43)=CC[C@@H]12", "cell line": "LAPC4", "method": "MTT", "time": "7 days", "IC50": "4 µM"}
{"SMILES": "CC(C)Cc1ccc(-c2nn(-c3ccc(S(C)(=O)=O)cc3)cc2/C=N/N=c2\\[nH]c(-c3ccc(Br)cc3)cs2)cc1", "cell line": "F180", "method": "MTT", "time": "48 h", "IC50": "73.7 µM"}
{"SMILES": "CNC(=O)c1ccc(N2C(=S)N(c3cnc(C#N)c(C(F)(F)F)c3)C(=O)C23CCC3)cc1F", "cell line": "LAPC4", "method": "ATP luminescence", "time": "6 days", "IC50": "1.1 µM"}
{"SMILES": "Cn1nnc2c(Cl)ncn2c1=O", "cell line": "U-118-MG", "method": "resazurin", "time": "7 days", "IC50": "60 µM"}
{"SMILES": "CC(C)c1cc(C(=O)N2Cc3ccccc3C2)c(O)c2c1C(=O)C=C2", "cell line": "UMUC3", "method": "ATP luminescence", "time": "72 h", "IC50": "1.18 µM"}
{"SMILES": "O=c1c(O)c(-c2ccc(O)c(O)c2)oc2cc(O)cc(O)c12", "cell line": "RD", "method": "WST-1", "time": "48 h", "IC50": "29.8 µM"}
{"SMILES": "Cn1nnc2c(C(N)=O)ncn2c1=O", "cell line": "U-118-MG", "method": "resazurin", "time": "7 days", "IC50": "322 µM"}
{"SMILES": "CC(=O)OC[C@H]1O[C@@H]([S-])[C@H](OC(C)=O)[C@@H](OC(C)=O)[C@@H]1OC(C)=O.CCP(CC)CC.[Au+]", "cell line": "IMR-90", "method": "resazurin", "IC50": "6.77 µM"}
{"SMILES": "CC(C)c1cc(C(=O)N2Cc3ccccc3C2)c(O)c2cn[nH]c12", "cell line": "UMUC3", "method": "ATP luminescence", "time": "72 h", "IC50": "> 100 µM"}
{"SMILES": "COc1cc(Nc2nccc(-c3cnn4nc(OC)ccc34)n2)cc(C(F)(F)F)c1", "cell line": "LoVo", "method": "ATP luminescence", "IC50": "0.16 µM"}
{"SMILES": "CNC(=O)c1cc(Oc2ccc(NC(=O)Nc3ccc(Cl)c(C(F)(F)F)c3)cc2)ccn1", "cell line": "Swiss-3T3", "method": "SRB", "IC50": "0.427 µM"}
{"SMILES": "COc1cc(/C=C/C(=O)/C=C/c2c(C)nn(-c3ccccc3)c2Cl)ccc1O", "cell line": "LLC-PK1", "method": "MTT", "time": "72 h", "IC50": "9.56 µM"}
{"SMILES": "Cc1cc(Nc2ncc(Cl)c(Nc3ccccc3S(=O)(=O)C(C)C)n2)c(OC(C)C)cc1C1CCNCC1", "cell line": "RD", "time": "72 h", "IC50": "2.18 µM"}
{"SMILES": "COc1cccc2c1C(=O)c1c(O)c3c(c(O)c1C2=O)C[C@@](O)(C(=O)CO)C[C@@H]3O[C@H]1C[C@H](N)[C@H](O)[C@H](C)O1", "cell line": "Caco-2", "method": "MTT", "time": "48 h", "IC50": "17.8 µM"}
{"SMILES": "CS(=O)(=O)c1ccc(-n2cc(/C=N/N=c3\\[nH]c(-c4ccc(Br)cc4)cs3)c(-c3ccc(Br)cc3)n2)cc1", "cell line": "F180", "method": "MTT", "time": "48 h", "IC50": "59.8 µM"}
{"SMILES": "CC(C)c1cc(C(=O)N2Cc3ccccc3C2)c(O)c2cc[nH]c12", "cell line": "UMUC3", "method": "ATP luminescence", "time": "72 h", "IC50": "> 100 µM"}
{"SMILES": "Nc1ncnc2c1ncn2[C@@H]1O[C@H](CO)[C@@H](O)[C@H]1O", "cell line": "RD", "method": "WST-1", "time": "48 h", "IC50": "66.5 µM"}
{"SMILES": "COc1ccc(/C=C/C(=O)/C=C/c2c(C)nn(-c3cccc([N+](=O)[O-])c3)c2Cl)cc1OC", "cell line": "LLC-PK1", "method": "MTT", "time": "72 h", "IC50": "21 µM"}
{"SMILES": "CC(C)c1cc(C(=O)N2Cc3ccccc3C2)c(O)c2c1C(=NO)CC2", "cell line": "UMUC3", "method": "ATP luminescence", "time": "72 h", "IC50": "51.6 µM"}
{"SMILES": "COc1cc(/C=C/C(=O)/C=C/c2c(C)nn(-c3ccccc3)c2Cl)cc(OC)c1O", "cell line": "LLC-PK1", "method": "MTT", "time": "72 h", "IC50": "12.9 µM"}
{"SMILES": "c1csc([I+]c2cccs2)c1", "cell line": "Caco-2", "method": "trypan blue", "time": "48 h", "IC50": "~0.5 µM"}
{"SMILES": "COc1cc(/C=C/C(=O)/C=C/c2c(C)nn(-c3cccc([N+](=O)[O-])c3)c2Cl)cc(OC)c1O", "cell line": "LLC-PK1", "method": "MTT", "time": "72 h", "IC50": "15.4 µM"}
{"SMILES": "Cn1nnc2c(-c3ccccc3)ncn2c1=O", "cell line": "U-118-MG", "method": "resazurin", "time": "7 days", "IC50": "3 µM"}
{"SMILES": "CC(C)c1cc(C(=O)N2Cc3ccccc3C2)c(O)c2c1CC=C2", "cell line": "UMUC3", "method": "ATP luminescence", "time": "72 h", "IC50": "51.3 µM"}
{"SMILES": "COc1cccc2c1C(=O)c1c(O)c3c(c(O)c1C2=O)C[C@@](O)(C(=O)CO)C[C@@H]3O[C@H]1C[C@H](N)[C@H](O)[C@H](C)O1", "cell line": "F180", "method": "MTT", "time": "48 h", "IC50": "9.39 µM"}
{"SMILES": "O=c1cc(-c2ccc(O)c(O)c2)oc2cc(O)cc(O)c12", "cell line": "RD", "method": "WST-1", "time": "48 h", "IC50": "16 µM"}
{"SMILES": "CC(C)Cc1ccc(-c2nn(-c3ccc(S(C)(=O)=O)cc3)cc2/C=N/N=c2\\[nH]c(-c3ccc([N+](=O)[O-])cc3)cs2)cc1", "cell line": "F180", "method": "MTT", "time": "48 h", "IC50": "23.6 µM"}
{"SMILES": "COc1cc2nccc(Oc3ccc(NC(=O)C4(C(=O)Nc5ccc(F)cc5)CC4)cc3)c2cc1OC", "cell line": "RD", "time": "72 h", "IC50": "1.21 µM"}
{"SMILES": "COc1cc([C@@H]2c3cc4c(cc3[C@@H](O[C@@H]3O[C@@H]5CO[C@@H](C)O[C@H]5[C@H](O)[C@H]3O)[C@H]3COC(=O)[C@H]23)OCO4)cc(OC)c1O", "cell line": "Caco-2", "method": "MTS", "time": "72 h", "IC50": "14 µM"}
